Assay [1] concerns the target Glucose-6-phosphate 1-dehydrogenase (Homo sapiens, UniProt P11413). In words: Inhibition of human glucose-6-phosphate dehydrogenase after 90 mins by resazurin/diaphorasecoupled assay. Put shortly:
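Dose response with a top final concentration of […] and 0.8% final DMSO, in 50 mM Tris pH 7.5, 0.005% Tween 20 and 1 mg/mL BSA. The enzyme solution held 0.05 μg/mL hG6PD. The substrate solution held 0.64 mM G6P, 12 μM NADP+, 6.6 mM MgCl2, 2 U/mL diaphorase and 0.28 mM resazurin.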

For assay [2], the target named is T1, Glucose-6-phosphate 1-dehydrogenase (Plasmodium falciparum, UniProt Q25856).
T1 sequence (Q25856 whole entry): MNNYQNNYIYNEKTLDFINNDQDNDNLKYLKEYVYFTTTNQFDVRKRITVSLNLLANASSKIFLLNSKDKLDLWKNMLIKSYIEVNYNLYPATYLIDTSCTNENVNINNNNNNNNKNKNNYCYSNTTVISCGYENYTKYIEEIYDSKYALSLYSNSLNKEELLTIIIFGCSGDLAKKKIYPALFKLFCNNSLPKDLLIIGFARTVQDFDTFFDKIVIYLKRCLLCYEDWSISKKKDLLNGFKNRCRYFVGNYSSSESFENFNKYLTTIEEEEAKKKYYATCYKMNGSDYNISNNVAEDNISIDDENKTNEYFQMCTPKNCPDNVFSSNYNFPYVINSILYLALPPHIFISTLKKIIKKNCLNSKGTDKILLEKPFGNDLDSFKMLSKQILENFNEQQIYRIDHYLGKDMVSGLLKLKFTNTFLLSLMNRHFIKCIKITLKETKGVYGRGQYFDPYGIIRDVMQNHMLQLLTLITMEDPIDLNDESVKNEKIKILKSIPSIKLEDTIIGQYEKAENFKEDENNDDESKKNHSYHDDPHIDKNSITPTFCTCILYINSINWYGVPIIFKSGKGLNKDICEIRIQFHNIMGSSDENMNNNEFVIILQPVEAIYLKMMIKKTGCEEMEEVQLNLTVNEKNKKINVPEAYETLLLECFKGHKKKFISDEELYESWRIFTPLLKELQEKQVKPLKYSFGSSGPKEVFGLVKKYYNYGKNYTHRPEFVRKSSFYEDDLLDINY
In words: Inhibition of Plasmodium falciparum glucose-6-phosphate dehydrogenase after 2 hrs by resazurin/diaphorasecoupled assay.

The target of assay [3] is T1, Glucose-6-phosphate 1-dehydrogenase. In words: Inhibition of Plasmodium falciparum glucose-6-phosphate dehydrogenase after 45 mins by orthogonal assay. The gist of the method:
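Direct NADPH read without coupling: PfGluPho (0.4 μg/mL enzyme solution) in 50 mM Tris pH 7.5, 0.005% Tween 20, 1 mg/mL BSA; substrate 40 μM G6P, 6 μM NADP+, 6.6 mM MgCl2.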

The pIC50 is −log10 of the IC50, conventionally taken in molar units. Read a low pIC50 as a high IC50.

pIC50: −log10 of the molar value. Where only a bound is given, the exact number is not on record here.

Glucose-6-phosphate 1-dehydrogenase (Homo sapiens, UniProt P11413), sequence (P11413 whole entry): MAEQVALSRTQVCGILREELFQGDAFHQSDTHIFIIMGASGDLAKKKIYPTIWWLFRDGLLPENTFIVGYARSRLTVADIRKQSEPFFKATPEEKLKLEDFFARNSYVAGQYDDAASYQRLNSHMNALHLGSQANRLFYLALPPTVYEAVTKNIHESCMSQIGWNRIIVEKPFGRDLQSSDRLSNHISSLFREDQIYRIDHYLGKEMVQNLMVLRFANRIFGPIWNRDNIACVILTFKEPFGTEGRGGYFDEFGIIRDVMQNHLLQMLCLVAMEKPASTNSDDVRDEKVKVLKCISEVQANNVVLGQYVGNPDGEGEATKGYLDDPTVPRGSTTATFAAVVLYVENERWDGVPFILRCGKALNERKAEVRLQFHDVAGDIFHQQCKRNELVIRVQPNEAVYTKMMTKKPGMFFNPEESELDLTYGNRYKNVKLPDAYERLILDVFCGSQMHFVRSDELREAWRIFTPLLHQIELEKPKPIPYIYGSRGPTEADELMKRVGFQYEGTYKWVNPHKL

As to `CCN1CCCC1CNC(=O)c1ccc2c(c1)NC(=O)/C(=C/c1cccc(F)c1F)S2` (configuration not stated), in assay [1], the negative logarithm of the IC50 (pIC50) is < 4.10.
As to `CCN1CCCC1CNC(=O)c1ccc2c(c1)NC(=O)/C(=C/c1ccccc1OC)S2` (configuration not stated), the pIC50 in assay [1] was < 4.10; in assay [2], 5.01; in assay [3], 4.95.
For the molecule `CN(C)CCNC(=O)c1ccc2c(c1)NC(=O)/C(=C/c1cccc(Cl)c1)S2`, the negative logarithm of the IC50 (pIC50) was < 4.10 in assay [1], 4.22 in assay [2] and 4.36 in assay [3].
On to `CN(C)CCNC(=O)c1ccc2c(c1)NC(=O)/C(=C/c1ccccc1F)S2` (stereo in doubt; 16), for which the pIC50 in assay [1] is < 4.10.
For `CCCN(CCC)CCNC(=O)c1ccc2c(c1)NC(=O)/C(=C/c1ccc(C)cc1)S2`, the negative-log IC50 (pIC50) in assay [1] was < 4.10; in assay [2] it was < 4.10; in assay [3] it was 4.34.
For the molecule `CCN1CCCC1CNC(=O)c1ccc2c(c1)NC(=O)/C(=C/c1ccc3ccccc3c1)S2` (configuration not stated), the pIC50 in assay [1] was < 4.10; in assay [2] it was 5.62; in assay [3] it was 5.54.
For the molecule `COc1ccc(/C=C2\Sc3ccc(C(=O)NCCN4CCCCCC4)cc3NC2=O)cc1`, the pIC50 in assay [1], in assay [2] and in assay [3] was < 4.10 throughout.
Regarding `CCN1CCCC1CNC(=O)c1ccc2c(c1)NC(=O)/C(=C/c1cccc(F)c1)S2` (configuration not stated), the negative logarithm of the IC50 (pIC50) in assay [1] is < 4.10.
As to `O=C1Nc2cc(C(=O)NCc3ccccc3)ccc2S/C1=C\c1ccccc1F`, the pIC50 in assay [1], in assay [2] and in assay [3] was < 4.10 throughout.
As to `CC(C)(C)OC(=O)N1CCCC1CNC(=O)c1ccc2c(c1)NC(=O)/C(=C/c1ccccc1F)S2` (configuration not stated), the figures for the pIC50 in assay [1], in assay [2] and in assay [3] were < 4.10, < 4.10 and 4.61, respectively.
With `O=C1Nc2cc(C(=O)NCCN3CCCCCC3)ccc2S/C1=C\c1ccccc1Cl`, the negative logarithm of the IC50 (pIC50) in assay [1] is < 4.10; in assay [2] it was 4.39; in assay [3], < 4.10.
Turning to `O=C1Nc2cc(C(=O)NCCN3CCCC3)ccc2S/C1=C\c1ccccc1F` (stereo in doubt; 28), the negative-log IC50 (pIC50) in assay [1] was < 4.10.
Consider `CCN1CCCC1CNC(=O)c1ccc2c(c1)NC(=O)/C(=C/c1ccccc1Cl)S2` (configuration not stated), for which the figures for the pIC50 in assay [1], in assay [2] and in assay [3] were < 4.10, 5.59 and 5.48, respectively.
`CCN1CCCC1CNC(=O)c1ccc2c(c1)NC(=O)/C(=C/c1ccccc1)S2` (configuration not stated): in assay [1], the negative-log IC50 (pIC50) was < 4.10.
On the same count and under the same terms, the value for `O=C1Nc2cc(C(=O)NCCN3CCCC3)ccc2S/C1=C\c1ccccc1F` (stereo in doubt; 29) was < 4.10.
In the case of `O=C1Nc2cc(C(=O)NCCN3CCCC3)ccc2S/C1=C\c1ccccc1Cl`, the negative logarithm of the IC50 (pIC50) in assay [1] is < 4.10; in assay [2], 4.95; in assay [3] it was < 4.10.
`O=C1Nc2cc(C(=O)NCCCN3CCCC3)ccc2S/C1=C\c1cccc(Cl)c1`: in assay [1], the pIC50 is < 4.10.
With `CCN1CCCC1CNC(=O)c1ccc2c(c1)NC(=O)/C(=C/c1ccc(F)cc1)S2` (configuration not stated), the pIC50 in assay [1] was < 4.10; in assay [2], 5.85; in assay [3], 5.69.
As to `CCN(CC)CCNC(=O)c1ccc2c(c1)NC(=O)/C(=C/c1cccc(C)c1)S2`, the pIC50 in assay [1] is < 4.10.
`O=C1Nc2cc(C(=O)NCCCN3CCCC3)ccc2S/C1=C\c1ccccc1`: the negative-log IC50 (pIC50) in assay [1] was < 4.10; in assay [2] it was 5.03; in assay [3] it was 4.65.
The matching figures for `O=C1Nc2cc(C(=O)NCCN3CCCCC3)ccc2S/C1=C\c1ccccc1F`: < 4.10, 4.67 and 4.62.
For `CCN(CC)CCNC(=O)c1ccc2c(c1)NC(=O)/C(=C/c1ccccc1F)S2` (stereo in doubt; 21), the negative-log IC50 (pIC50) was < 4.10 in assay [1], 5.13 in assay [2] and 5.03 in assay [3].
Turning to `O=C1Nc2cc(C(=O)NCC3CCCN3)ccc2S/C1=C\c1ccccc1F` (configuration not stated), in assay [1], the negative-log IC50 (pIC50) was < 4.10.
Take `COc1ccc(/C=C2\Sc3ccc(C(=O)NCCN(C)C)cc3NC2=O)cc1`: the negative-log IC50 (pIC50) in assay [1], in assay [2] and in assay [3] was < 4.10 each time.
For the molecule `CCN1CCCC1CNC(=O)c1ccc2c(c1)NC(=O)C(Cc1ccccc1F)S2` (configuration not stated), the pIC50 in assay [1] and in assay [2] was < 4.10 in each case.
`CCN1CCC[C@H]1CNC(=O)c1ccc2c(c1)NC(=O)/C(=C/c1ccccc1F)S2`: the values for the negative-log IC50 (pIC50) in assay [1], in assay [2] and in assay [3] were < 4.10, 5.18 and 5.33, respectively.
Take `CCN(CC)CCNC(=O)c1ccc2c(c1)NC(=O)/C(=C/c1ccccc1)S2`: the pIC50 in assay [1] is < 4.10; in assay [2], 5.06; in assay [3], 4.74.
The matching figures for `Cc1cccc(/C=C2\Sc3ccc(C(=O)NCCN4CCCC4)cc3NC2=O)c1`: < 4.10, 4.93 and 5.06.
The matching figures for `CCN(CC)CCNC(=O)c1ccc2c(c1)NC(=O)/C(=C/c1ccccc1Cl)S2`: < 4.10, 4.79 and 4.35.
Take `CCN1CCCC1CNC(=O)c1ccc2c(c1)NC(=O)/C(=C/c1cccc3ccccc13)S2` (configuration not stated): the pIC50 in assay [1] is < 4.10; in assay [2], 5.37; in assay [3], 5.38.
The matching figures for `O=C1Nc2cc(C(=O)NCCN3CCOCC3)ccc2S/C1=C\c1ccccc1F`: < 4.10, < 4.10 and < 4.10.
The matching figures for `COc1cccc(/C=C2\Sc3ccc(C(=O)NCCN4CCCCCC4)cc3NC2=O)c1`: < 4.10, < 4.10 and 4.23.
Take `NC1CCN(C(=O)c2ccc3c(c2)NC(=O)/C(=C/c2ccccc2F)S3)C1` (configuration not stated): the pIC50 in assay [1] is < 4.10; in assay [2], 4.35; in assay [3], 4.46.
As to `CCN1CCCC1CNC(=O)c1ccc2c(c1)NC(=O)CS2` (configuration not stated), the negative-log IC50 (pIC50) in assay [2] is < 4.10.
For the molecule `CCN(CC)CCNC(=O)c1ccc2c(c1)NC(=O)/C(=C/c1ccccc1F)S2` (stereo in doubt; 22), the pIC50 is < 4.10 in assay [1], 5.16 in assay [2] and 5.32 in assay [3].
As for `CN(C)CCNC(=O)c1ccc2c(c1)NC(=O)/C(=C/c1ccccc1F)S2` (stereo in doubt; 17), the pIC50 in assay [1] was < 4.10.
In the case of `CN1CCCC1CCNC(=O)c1ccc2c(c1)NC(=O)/C(=C/c1ccccc1F)S2` (configuration not stated), the negative-log IC50 (pIC50) in assay [1] was < 4.10; in assay [2], 4.64; in assay [3], 4.34.
The matching figures for `O=C1Nc2cc(C(=O)NCCN3CCCCCC3)ccc2S/C1=C\c1ccccc1F`: < 4.10, 4.33 and 4.96.
As for `CCN1CCCC1CNC(=O)c1ccc2c(c1)NC(=O)/C(=C/c1ccc(C)cc1)S2` (configuration not stated), the negative-log IC50 (pIC50) in assay [1] was < 4.10.
As for `CCN(CC)CCNC(=O)c1ccc2c(c1)NC(=O)/C(=C/c1ccc(OC)c(OC)c1)S2`, the pIC50 in assay [1] is < 4.10; in assay [2], 4.22; in assay [3], 4.61.
The matching figures for `CCCN(CCC)CCNC(=O)c1ccc2c(c1)NC(=O)/C(=C/c1ccccc1)S2`: < 4.10, < 4.10 and 4.57.
With `CCN1CCCC1CNC(=O)c1ccc2c(c1)NC(=O)/C(=C/c1c(F)cccc1F)S2` (configuration not stated), the pIC50 in assay [1] is < 4.10.
Take `CCN1CCCC1CNC(=O)c1ccc2c(c1)NC(=O)/C(=C/c1ccccc1F)S2` (racemic): the pIC50 in assay [1] was < 4.10; in assay [2], 5.76; in assay [3], 5.86.
The matching figures for `COc1ccc(/C=C2\Sc3ccc(C(=O)NCCN4CCCC4)cc3NC2=O)cc1`: < 4.10, 4.30 and < 4.10.
Turning to `CCN1CCCC1CNC(=O)c1ccc2c(c1)NC(=O)/C(=C/c1ccccc1C)S2` (configuration not stated), the figures for the negative logarithm of the IC50 (pIC50) in assay [1], in assay [2] and in assay [3] were < 4.10, 5.23 and 5.30, respectively.
Take `CN(C)c1ccccc1CNC(=O)c1ccc2c(c1)NC(=O)/C(=C/c1ccccc1F)S2`: the pIC50 in assay [1] was < 4.10; in assay [2] it was < 4.10; in assay [3], 4.17.
For `CCCN1CCCC1CNC(=O)c1ccc2c(c1)NC(=O)/C(=C/c1ccccc1F)S2` (configuration not stated), the pIC50 in assay [1] was < 4.10.

These data come from ChEMBL document CHEMBL2169798, “Discovery of a Plasmodium falciparum glucose-6-phosphate dehydrogenase 6-phosphogluconolactonase inhibitor (R,Z)-N-((1-ethylpyrrolidin-2-yl)methyl)-2-(2-fluorobenzylidene)-3-oxo-3,4-dihydro-2H-benzo[b][1,4]thiazine-6-carboxamide (ML276) that reduces parasite growth in vitro” (J Med Chem, 2012).
